According to ChEMBL document CHEMBL1140702, “New celecoxib derivatives as anti-inflammatory agents” (J Med Chem, 2008):

Experiments:
Rattus norvegicus [1] = experiment: Antiinflammatory activity in Wistar rat assessed as inhibition of carrageenan-induced paw edema at 10 mg/kg, po after 6 hrs relative to celecoxib; assay type: functional; details: for inhibition in vivo at 10 mg/kg: Rattus norvegicus, Wistar, po, 6 h
Method in brief: (§1)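 Male Wistar rats (140–150 g; n = 6–12/group) given 50 µL of 1% carrageenan subcutaneously into the right hind paw subplantar region. Oral test doses. Edema is the pre- versus post-treatment volume difference (mL), read by water-displacement plethysmometer.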

Rattus norvegicus [2] = experiment: Antiinflammatory activity in Wistar rat assessed as inhibition of carrageenan-induced paw edema at 10 mg/kg, po after 4 hrs relative to celecoxib; assay type: functional; details: for inhibition in vivo at 10 mg/kg: Rattus norvegicus, Wistar, po, 4 h; method in brief: as §1
Rattus norvegicus [3] = experiment: Antiinflammatory activity in Wistar rat assessed as inhibition of carrageenan-induced paw edema at 10 mg/kg, po after 7 hrs relative to celecoxib; assay type: functional; details: for inhibition in vivo at 10 mg/kg: Rattus norvegicus, Wistar, po, 7 h; method in brief: as §1
Rattus norvegicus [4] = experiment: Inhibition of ethanol-induced gastric mucosal damage in Wistar rat at 30 mg/kg, po; assay type: functional; details: Gastric mucosa
Method in brief: (§2)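 After 24 h fasting, male Wistar rats (140–160 g; n = 10) received oral 0.5 mL acidified ethanol (98% ethanol in 200 mmol/l HCl), with oral test doses and methylcellulose vehicle. Stomachs removed 1 h later and scored blind on a 0–4 scale. Lesion index = lesion number × severity. % inhibition calculated against control lesion index.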

Rattus norvegicus [5] = experiment: Effect on acetic acid-induced chronic gastric ulcer Wistar rat assessed as area of ulcer at 30 mg/kg, po; assay type: functional, Stomach
Method in brief: (§3)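 Chronic ulcer (Okabe method): under ether anesthesia, male Wistar rats (150–170 g) had 0.05 mL 20% acetic acid injected into the submucosa of the anterior glandular stomach wall via laparotomy. Oral dosing with methylcellulose vehicle control. Killed after 12 days. Ulcer area taken as length × width (mm²); body-weight change recorded.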

Rattus norvegicus [6] = experiment: Antiinflammatory activity in Wistar rat assessed as inhibition of carrageenan-induced paw edema
Rattus norvegicus [7] = experiment: Analgesic activity in chronic model Wistar rat assessed as reversal of carrageenan-induced hind paw edema at 30 mg/kg, po after 60 mins by mechanical hyperalgesia test relative to celecoxib; assay type: functional
Method in brief: (§4)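 Randall-Selitto test: male Wistar rats (140–190 g; n = 8–12/group), carrageenan injected subcutaneously in the subplantar right hind paw. Basal paw-withdrawal pressure threshold (g) measured before carrageenan, then after oral dosing at 30, 60, 120 and 180 min. Maximal threshold reduction develops 2–3 h post-injection. Analgesia expressed as % reversal of hyperalgesia.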

Rattus norvegicus [8] = experiment: Analgesic activity in acute model Wistar rat assessed as reversal of carrageenan-induced hind paw edema at 30 mg/kg, po after 120 mins by mechanical hyperalgesia test relative to celecoxib; assay type: functional; method in brief: as §4
Rattus norvegicus [9] = experiment: Analgesic activity in acute model Wistar rat assessed as reversal of carrageenan-induced hind paw edema at 30 mg/kg, po after 180 mins by mechanical hyperalgesia test relative to celecoxib; assay type: functional; method in brief: as §4
Rattus norvegicus [10] = experiment: Analgesic activity in chronic model Wistar rat assessed as reversal of carrageenan-induced hind paw edema at 10 mg/kg, po after 120 mins by mechanical hyperalgesia test relative to celecoxib; assay type: functional; method in brief: as §4
Rattus norvegicus [11] = experiment: Antiinflammatory activity in Wistar rat assessed as inhibition of carrageenan-induced paw edema after 4 hrs; assay type: functional
Rattus norvegicus [12] = experiment: Inhibition of ethanol-induced gastric mucosal damage in Wistar rat assessed as ulcer index at 30 mg/kg, po; assay type: functional, Gastric mucosa; method in brief: as §2
Rattus norvegicus [13] = experiment: Analgesic activity in chronic model Wistar rat assessed as reversal of carrageenan-induced hind paw edema at 10 mg/kg, po after 60 mins by mechanical hyperalgesia test relative to celecoxib; assay type: functional; method in brief: as §4
Rattus norvegicus [14] = experiment: Analgesic activity in acute model Wistar rat assessed as reversal of carrageenan-induced hind paw edema at 10 mg/kg, po after 60 mins by mechanical hyperalgesia test relative to celecoxib; assay type: functional; method in brief: as §4
Rattus norvegicus [15] = experiment: Analgesic activity in chronic model Wistar rat assessed as reversal of carrageenan-induced hind paw edema at 10 mg/kg, po after 30 mins by mechanical hyperalgesia test relative to celecoxib; assay type: functional; method in brief: as §4
Rattus norvegicus [16] = experiment: Analgesic activity in chronic model Wistar rat assessed as reversal of carrageenan-induced hind paw edema at 10 mg/kg, po after 180 mins by mechanical hyperalgesia test relative to celecoxib; assay type: functional; method in brief: as §4
Rattus norvegicus [17] = experiment: Inhibition of ethanol-induced gastric mucosal damage in Wistar rat assessed as ulcer index at 60 mg/kg, po; assay type: functional, Gastric mucosa; method in brief: as §2
Rattus norvegicus [18] = experiment: Inhibition of ethanol-induced gastric mucosal damage in Wistar rat assessed as ulcer index at 15 mg/kg, po; assay type: functional, Gastric mucosa; method in brief: as §2
Rattus norvegicus [19] = experiment: Inhibition of ethanol-induced gastric mucosal damage in Wistar rat at 15 mg/kg, po; assay type: functional; details: Gastric mucosa; method in brief: as §2
Rattus norvegicus [20] = experiment: Analgesic activity in acute model Wistar rat assessed as reversal of carrageenan-induced hind paw edema at 10 mg/kg, po after 180 mins by mechanical hyperalgesia test relative to celecoxib; assay type: functional; method in brief: as §4
Rattus norvegicus [21] = experiment: Analgesic activity in acute model Wistar rat assessed as reversal of carrageenan-induced hind paw edema at 30 mg/kg, po after 60 mins by mechanical hyperalgesia test relative to celecoxib; assay type: functional; method in brief: as §4
Rattus norvegicus [22] = experiment: Analgesic activity in chronic model Wistar rat assessed as reversal of carrageenan-induced hind paw edema at 30 mg/kg, po after 30 mins by mechanical hyperalgesia test relative to celecoxib; assay type: functional; method in brief: as §4
Rattus norvegicus [23] = experiment: Analgesic activity in chronic model Wistar rat assessed as reversal of carrageenan-induced hind paw edema at 30 mg/kg, po after 180 mins by mechanical hyperalgesia test relative to celecoxib; assay type: functional; method in brief: as §4
Rattus norvegicus [24] = experiment: Analgesic activity in acute model Wistar rat assessed as reversal of carrageenan-induced hind paw edema at 10 mg/kg, po after 120 mins by mechanical hyperalgesia test relative to celecoxib; assay type: functional; method in brief: as §4
Rattus norvegicus [25] = experiment: Inhibition of ethanol-induced gastric mucosal damage in Wistar rat at 60 mg/kg, po; assay type: functional; details: Gastric mucosa; method in brief: as §2
Rattus norvegicus [26] = experiment: Increase in body weight in acetic acid-induced chronic gastric ulcer Wistar rat at 30 mg/kg, po; assay type: functional, Stomach; method in brief: as §3
Rattus norvegicus [27] = experiment: Analgesic activity in chronic model Wistar rat assessed as reversal of carrageenan-induced hind paw edema at 30 mg/kg, po after 120 mins by mechanical hyperalgesia test relative to celecoxib; assay type: functional; method in brief: as §4
Rattus norvegicus [28] = experiment: Effect on acetic acid-induced chronic gastric ulcer Wistar rat assessed as area of ulcer at 2.0 mg/kg, po; assay type: functional, Stomach; method in brief: as §3
Rattus norvegicus [29] = experiment: Increase in body weight in acetic acid-induced chronic gastric ulcer Wistar rat at 2.0 mg/kg, po; assay type: functional, Stomach; method in brief: as §3

Structure (SMILES): Cc1ccc(-c2cc(C(F)(F)F)nn2-c2ccc(S(=O)(=O)NOCCC(=O)[O-])cc2)cc1.[Na+]
- Inhibition (Rattus norvegicus [1]): 33.9%
- inhibition in vivo at 10 mg/kg (Rattus norvegicus [2]): 32%
- Inhibition (Rattus norvegicus [3]): 24.9%

Structure (SMILES): Cc1ccc(-c2cc(C(F)(F)F)nn2-c2ccc(S(=O)(=O)NOCC(=O)O)cc2)cc1 [listing 1 of 2 here]
- Inhibition (Rattus norvegicus [1]): 21.3%
- Inhibition (Rattus norvegicus [2]): 13.1%
- Inhibition (Rattus norvegicus [3]): 17.1%

Structure (SMILES): CCOC(=O)CONS(=O)(=O)c1ccc(-n2nc(C(F)(F)F)cc2-c2ccc(C)cc2)cc1
- inhibition in vivo at 10 mg/kg (Rattus norvegicus [1]): 23.1%
- inhibition in vivo at 10 mg/kg (Rattus norvegicus [2]): 13.3%
- inhibition in vivo at 10 mg/kg (Rattus norvegicus [3]): 20.6%

Structure (SMILES): Cc1ccc(-c2cc(C(F)(F)F)nn2-c2ccc(S(=O)(=O)NO[C@@H](C)C(=O)O)cc2)cc1
- inhibition in vivo at 10 mg/kg (Rattus norvegicus [1]): -9.3%
- inhibition in vivo at 10 mg/kg (Rattus norvegicus [2]): 0.9%
- inhibition in vivo at 10 mg/kg (Rattus norvegicus [3]): -6.3%

Structure (SMILES): Cc1ccc(-c2cc(C(F)(F)F)nn2-c2ccc(S(=O)(=O)NO[C@H](C)C(=O)O)cc2)cc1
- inhibition in vivo at 10 mg/kg (Rattus norvegicus [1]): 15.3%
- inhibition in vivo at 10 mg/kg (Rattus norvegicus [2]): 18.4%
- inhibition in vivo at 10 mg/kg (Rattus norvegicus [3]): 6.7%

Structure (SMILES): Cc1ccc(-c2cc(C(F)(F)F)nn2-c2ccc(S(=O)(=O)NOCCC(=O)O)cc2)cc1
- Inhibition (Rattus norvegicus [1]): 12.8%
- Inhibition (Rattus norvegicus [2]): 23.6%
- Inhibition (Rattus norvegicus [3]): 11.9%

Structure (SMILES): Cc1ccc(-c2cc(C(F)(F)F)nn2-c2ccc(S(=O)(=O)NOCC(=O)O)cc2)cc1 [listing 2 of 2 here]
- inhibition in vivo at 10 mg/kg (Rattus norvegicus [1]): 33.2%
- inhibition in vivo at 10 mg/kg (Rattus norvegicus [2]): 26%
- inhibition in vivo at 10 mg/kg (Rattus norvegicus [3]): 24.7%

Structure (SMILES): CCOC(=O)C(C)ONS(=O)(=O)c1ccc(-n2nc(C(F)(F)F)cc2-c2ccc(C)cc2)cc1 (racemic)
- inhibition in vivo at 10 mg/kg (Rattus norvegicus [1]): 15.7%
- inhibition in vivo at 10 mg/kg (Rattus norvegicus [2]): 23.5%
- inhibition in vivo at 10 mg/kg (Rattus norvegicus [3]): 7.3%

Structure (SMILES): Cc1ccc(-c2cc(C(F)(F)F)nn2-c2ccc(S(=O)(=O)NOC(C)C(=O)O)cc2)cc1 (racemic; 16)
- Inhibition (Rattus norvegicus [1]): 31.1%
- inhibition in vivo at 30 mg/kg (Rattus norvegicus [4]): 43%
- Activity (Rattus norvegicus [5]): 2.4 mm2
- ED30 (Rattus norvegicus [6]): 8.4 mg/kg
- Activity (Rattus norvegicus [7]): 54%
- Activity (Rattus norvegicus [8]): 59%
- Activity (Rattus norvegicus [9]): 35%
- Activity (Rattus norvegicus [10]): 28%
- Inhibition (Rattus norvegicus [2]): 41%
- ED30 (Rattus norvegicus [11]): 5.7 mg/kg
- UI (Rattus norvegicus [12]): 35
- Activity (Rattus norvegicus [13]): 22%
- Activity (Rattus norvegicus [14]): 24%
- Activity (Rattus norvegicus [15]): 23%
- Activity (Rattus norvegicus [16]): 20%
- UI (Rattus norvegicus [17]): 15.8
- UI (Rattus norvegicus [18]): 43
- inhibition in vivo at 15 mg/kg (Rattus norvegicus [19]): 35%
- Activity (Rattus norvegicus [20]): 15%
- Activity (Rattus norvegicus [21]): 89%
- Inhibition (Rattus norvegicus [3]): 17.9%
- Activity (Rattus norvegicus [22]): 42%
- Activity (Rattus norvegicus [23]): 19%
- Activity (Rattus norvegicus [24]): 30%
- inhibition in vivo at 60 mg/kg (Rattus norvegicus [25]): 76%
- Activity (Rattus norvegicus [26]): 43 g
- Activity (Rattus norvegicus [27]): 34%

Structure (SMILES): Cc1ccc(-c2cc(C(F)(F)F)nn2-c2ccc(S(=O)(=O)NOC(C)C(=O)O)cc2)cc1 (racemic; 21)
- inhibition in vivo at 10 mg/kg (Rattus norvegicus [1]): 21.8%
- inhibition in vivo at 10 mg/kg (Rattus norvegicus [2]): 38.4%
- inhibition in vivo at 10 mg/kg (Rattus norvegicus [3]): 16.2%

Structure (SMILES): Cc1ccc(-c2cc(C(F)(F)F)nn2-c2ccc(S(N)(=O)=O)cc2)cc1 [CELECOXIB]
- inhibition in vivo at 10 mg/kg (Rattus norvegicus [1]): 18.6%
- inhibition in vivo at 30 mg/kg (Rattus norvegicus [4]): 19%
- Activity (Rattus norvegicus [5]): 8.2 mm2
- ED30 (Rattus norvegicus [6]): > 30 mg/kg
- Activity (Rattus norvegicus [7]): 34%
- Activity (Rattus norvegicus [8]): 3%
- Activity (Rattus norvegicus [9]): 0%
- Activity (Rattus norvegicus [10]): 0%
- inhibition in vivo at 10 mg/kg (Rattus norvegicus [2]): 24.2%
- ED30 (Rattus norvegicus [11]): 23 mg/kg
- UI (Rattus norvegicus [12]): 49.4
- Activity (Rattus norvegicus [13]): 17%
- Activity (Rattus norvegicus [14]): 0%
- Activity (Rattus norvegicus [15]): 24%
- Activity (Rattus norvegicus [16]): 0%
- UI (Rattus norvegicus [17]): 44.4
- UI (Rattus norvegicus [18]): 80.6
- inhibition in vivo at 15 mg/kg (Rattus norvegicus [19]): 18%
- Activity (Rattus norvegicus [20]): 0%
- Activity (Rattus norvegicus [21]): 24%
- inhibition in vivo at 10 mg/kg (Rattus norvegicus [3]): 12.3%
- Activity (Rattus norvegicus [22]): 54%
- Activity (Rattus norvegicus [23]): 26%
- Activity (Rattus norvegicus [24]): 0%
- inhibition in vivo at 60 mg/kg (Rattus norvegicus [25]): 55%
- Activity (Rattus norvegicus [26]): 32 g
- Activity (Rattus norvegicus [27]): 34%

Structure (SMILES): COc1ccc2c(c1)c(CC(=O)O)c(C)n2C(=O)c1ccc(Cl)cc1 [INDOMETHACIN]
- Activity (Rattus norvegicus [28]): 39 mm2
- Activity (Rattus norvegicus [29]): 2 g
